16 molecules from ChEMBL document CHEMBL1155178, “Reactivity of isothiazolones and isothiazolone-1-oxides in the inhibition of the PCAF histone acetyltransferase” (Eur J Med Chem, 2009) can be followed below.

Structures are written as SMILES.

Series [1] addresses Histone acetyltransferase KAT2B (Homo sapiens, UniProt Q92831). As to the kind of experiment: Inhibition of human recombinant histone acetyltransferase PCAF assessed as CoA-SH activity preincubated for 15 mins by CPM fluorescent assay.
Another series relates to HepG2. As to the kind of experiment: Growth inhibition of human HepG2 cells after 48 hrs by crystal violet assay. As to conditions: HepG2, 48 h. Type of series: functional, cell-based. The essentials: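 HEP G2 liver cancer cells grown in DMEM with 10% heat-inactivated FBS, penicillin and streptomycin at 37 °C, 5% CO2. Seeded at 5000 cells/well, grown 24 h, then exposed to inhibitors for 48 h. Fixed and stained with 1% crystal violet in 70% ethanol for 30 min, water-washed, solubilized in 1% SDS, read at 550 nm. Cell-free blank subtracted; untreated growth set to 100%. Each concentration tested 8-fold.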

Series [2] in a line: Octanol-water partition coefficient, log P by HPLC analysis. The class given is physicochemical. In short, it runs like this:
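log P determined from the analyte's peak area in each of the two layers.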

By IC50 is commonly meant the concentration at which inhibition is half-maximal. By logP is commonly meant a log measure of how a compound divides between an organic and an aqueous phase.

Chain of Histone acetyltransferase KAT2B (Q92831 whole entry): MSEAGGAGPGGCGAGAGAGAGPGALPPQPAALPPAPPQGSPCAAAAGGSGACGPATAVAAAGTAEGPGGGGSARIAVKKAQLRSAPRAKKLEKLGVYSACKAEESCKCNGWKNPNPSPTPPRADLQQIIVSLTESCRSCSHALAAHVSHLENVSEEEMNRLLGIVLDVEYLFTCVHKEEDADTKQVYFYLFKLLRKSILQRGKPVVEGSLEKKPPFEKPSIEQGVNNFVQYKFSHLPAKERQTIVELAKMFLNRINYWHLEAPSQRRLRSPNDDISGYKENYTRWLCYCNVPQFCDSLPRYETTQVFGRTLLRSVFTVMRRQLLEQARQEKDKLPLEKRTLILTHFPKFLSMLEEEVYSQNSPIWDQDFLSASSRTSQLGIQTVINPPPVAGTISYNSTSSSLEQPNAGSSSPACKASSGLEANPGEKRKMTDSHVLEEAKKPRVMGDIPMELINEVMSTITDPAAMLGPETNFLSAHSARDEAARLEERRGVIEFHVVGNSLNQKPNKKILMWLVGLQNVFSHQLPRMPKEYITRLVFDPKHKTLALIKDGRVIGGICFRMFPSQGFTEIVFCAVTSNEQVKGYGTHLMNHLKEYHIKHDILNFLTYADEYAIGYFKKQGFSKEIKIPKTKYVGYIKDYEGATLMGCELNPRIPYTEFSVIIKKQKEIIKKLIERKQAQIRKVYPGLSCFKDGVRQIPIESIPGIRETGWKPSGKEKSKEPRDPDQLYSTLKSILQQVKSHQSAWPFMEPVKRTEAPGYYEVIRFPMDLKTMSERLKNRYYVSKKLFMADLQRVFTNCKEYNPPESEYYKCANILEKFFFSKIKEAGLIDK

As to `CCn1c(=O)c(C)c(Cl)[s+]1[O-]` (stereo unspecified), the concentration for half-maximal inhibition (IC50) in series [1] is more than 10 µM; in the series with HepG2 it was more than 100 µM.

In the series with HepG2, `CCn1sc(Cl)cc1=O` had an IC50 of 12 µM.

`COC(=O)CCn1c(=O)c(Cl)c(Cl)[s+]1[O-]` (stereo unspecified): the results for the IC50 (in series [1]; with HepG2) were more than 10 µM and more than 100 µM, respectively.

For `CCCCCCCCCCCCSc1c(Cl)c(=O)n(CCC(=O)OC)[s+]1[O-]` (stereo unspecified), the IC50 in series [1] is more than 10 µM; in the series on HepG2, more than 100 µM.

For the molecule `CCn1sc(Cl)c(C)c1=O`, the IC50 was more than 10 µM in series [1] and 9.1 µM in the series with HepG2.

On to `COC(=O)CCn1sc(Cl)c(Cl)c1=O`, for which the IC50 in series [1] came to 2.6 µM; in the series with HepG2, 16 µM.

Take `COC(=O)CCn1c(=O)c(C)c(Cl)[s+]1[O-]` (stereo unspecified): the values for the IC50 (in series [1]; in the series on HepG2) were more than 10 µM and more than 100 µM, respectively.

As to `COC(=O)CCn1sc(Cl)c(C)c1=O`, the IC50 in series [1] was more than 10 µM; with HepG2, 8.6 µM.

With `COC(=O)CCn1sc(Cl)cc1=O`, half-maximal inhibition with HepG2 (IC50) required 24 µM. In addition, the logP in series [2] was 0.69.

As to `CCn1sc(Cl)c(Cl)c1=O`, the IC50 in series [1] was 2.4 µM; in the series with HepG2 it was 12 µM.

For `COC(=O)CCn1c(=O)cc(Cl)[s+]1[O-]` (stereo unspecified), the IC50 in the series with HepG2 is more than 100 µM. Also, the logP in series [2] was determined as 0.08.

Consider `CCn1c(=O)cc(Cl)[s+]1[O-]` (stereo unspecified), for which the results for the IC50 (in series [1]; with HepG2) were more than 10 µM and more than 100 µM, respectively.

For `CCCCCCCCCCCCSc1cc(=O)n(CCC(=O)OC)[s+]1[O-]` (stereo unspecified), the IC50 was more than 10 µM in series [1] and more than 100 µM with HepG2.

As for `CC(C)(C)n1c(=O)cc(Cl)[s+]1[O-]` (stereo unspecified), the IC50 is more than 10 µM in series [1] and 27 µM in the series with HepG2.

As for `CCCCCCCCCCCCSc1cc(=O)n(C(C)(C)C)[s+]1[O-]` (stereo unspecified), the IC50 is more than 10 µM in series [1] and more than 50 µM with HepG2.

`CCn1c(=O)c(Cl)c(Cl)[s+]1[O-]` (stereo unspecified): the results for the IC50 (in series [1]; in the series on HepG2) were more than 10 µM and more than 100 µM, respectively.
